ChEMBL document CHEMBL1122451, “Synthesis of 3,4-dihydro-4-oxoquinazoline derivatives as potential anticonvulsants” (J Med Chem, 1983)
Calls of active or inactive are those of the source.

Tests used:
Mus musculus [1] = experiment: Anticonvulsant activity in mice using sc Met seizure test.; type: functional
Procedure, shortened: (§1)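 Mice were dosed at 30, 100, 300 and 600 mg/kg, four per dose, and tested at 30 min and 4 h. Pentylenetetrazol was then given subcutaneously at its CD99. Protection means absence of even a threshold seizure (one clonic spasm of 5 s). ED50 was estimated graphically, some at peak-effect time or 4 h. Litchfield-Wilcoxon 95% limits apply where confirmed.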

Mus musculus [2] = species: Mus musculus; experiment: Anticonvulsant activity in mice using MES seizure test;NA means inactive.; type: functional, organism-based
Procedure, shortened: (§2)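 Mice were injected at 30, 100, 300 and 600 mg/kg, four per dose, and tested at 30 min and 4 h. Protection means abolition of the hindlimb tonic extensor component of the maximal electroshock seizure (60 Hz alternating current, 50 mA, 0.2 s, corneal electrodes). ED50 was estimated graphically. Confirmed values carry Litchfield-Wilcoxon 95% confidence limits.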

[3] = Anticonvulsant activity expressed as toxic dose in rotarod test (0.5 hr) in mice; type: toxicity, organism-based; settings: mouse, in vivo
Procedure, shortened: (§3)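 Acute neurotoxicity in mice by rotorod test after injection at 30, 100, 300 and 600 mg/kg, read at 30 min and 4 h, four animals per dose. TD50 is the median neurotoxic dose, estimated graphically; where confidence limits are given they are 95% limits by the Litchfield-Wilcoxon method from additional ADD testing.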

Mus musculus [4] = species: Mus musculus; experiment: Anticonvulsant activity in mice using MES seizure test;Activity determined at time of peak effect (0.5 hr) and value ranges from (48-56).; type: functional; procedure, shortened: as §2
[5] = Anticonvulsant activity expressed as toxic dose in rotarod test (0.5 hr) in mice;Activity determined at time of peak effect (0.5 hr) and value ranges from(47-65).; type: ADME, organism-based; settings: mouse, in vivo
Procedure, shortened: (§4)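 Mice, rotorod test of acute neurotoxicity at 0.5 h. Doses 30, 100, 300 and 600 mg/kg, four animals per dose, with positives assessed by four more observations. Median neurotoxic dose (TD50) was estimated graphically from combined ADD and in-house screening. Where confirmed by further ADD testing, 95% confidence limits were calculated by Litchfield-Wilcoxon.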

Mus musculus [6] = experiment: Anticonvulsant activity in mice using sc Met seizure test;NA means inactive.; type: functional, organism-based; procedure, shortened: as §1
Mus musculus [7] = experiment: Anticonvulsant activity in mice using sc Met seizure test;Activity determined at the time of peak effect (1hr) and value ranges from (26-62).; type: functional
Procedure, shortened: (§5)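 Subcutaneous pentylenetetrazol at the CD99 convulsant dose was given to mice pretreated at 30–600 mg/kg, four per dose, with tests at 30 min and 4 h. Protection is the absence of even a threshold seizure (one clonic spasm episode of 5 s). ED50 is estimated graphically or determined at the time of peak effect; 95% limits are by Litchfield-Wilcoxon.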

Mus musculus [8] = experiment: Anticonvulsant activity in mice using MES seizure test;Compound is neurotoxic at 300 mg/kg dose.; type: functional, organism-based; set-up: dose 300 mg/kg
[9] = Anticonvulsant activity expressed as toxic dose in rotarod test (0.5 hr) in mice;Activity determined at the time of peak effect (0.5 hr) and value ranges from (126-147).; type: ADME, organism-based; settings: mouse, in vivo; procedure, shortened: as §3
Mus musculus [10] = experiment: Anticonvulsant activity in mice using sc Met seizure test;Activity is determined at 4h.; type: functional; procedure, shortened: as §5
Mus musculus [11] = experiment: Anticonvulsant activity in mice using sc Met seizure test;Compound is neurotoxic at 5 mg/kg.; type: functional, organism-based; set-up: dose 5 mg/kg
Mus musculus [12] = experiment: Anticonvulsant activity in mice using MES seizure test;Compound is neurotoxic at 30 mg/kg dose.; type: functional, organism-based; set-up: dose 30 mg/kg
Mus musculus [13] = experiment: Anticonvulsant activity in mice using sc Met seizure test;Activity determined at time of peak effect (0.5 hr) and value ranges from(12-20).; type: functional; procedure, shortened: as §5
Mus musculus [14] = species: Mus musculus; experiment: Anticonvulsant activity in mice using MES seizure test;Activity determined at time of peak effect (0.5 hr) and value ranges from(48-55); type: functional
[15] = Anticonvulsant activity expressed as toxic dose in rotarod test (0.5 hr) in mice;Value ranges from(36-43).; type: ADME, organism-based; settings: mouse, in vivo; procedure, shortened: as §3
Mus musculus [16] = species: Mus musculus; experiment: Anticonvulsant activity in mice using MES seizure test; determined at time of peak effect (0.5 hr); type: functional; procedure, shortened: as §2
Mus musculus [17] = species: Mus musculus; experiment: Anticonvulsant activity expressed as toxic dose in rotarod test (0.5 hr) in mice;NA means inactive.; type: ADME, organism-based; settings: in vivo; procedure, shortened: as §4
Mus musculus [18] = experiment: Anticonvulsant activity in mice using sc Met seizure test;Activity determined at 4h.; type: functional; procedure, shortened: as §5
Mus musculus [19] = experiment: Anticonvulsant activity in mice using MES seizure test;Compound is neurotoxic at 100 mg/kg.; type: functional, organism-based; set-up: dose 100 mg/kg
[20] = Anticonvulsant activity expressed as toxic dose in rotarod test (0.5 hr) in mice;Activity determined at time of peak effect (0.5 hr); type: ADME, organism-based; settings: mouse, in vivo; procedure, shortened: as §3
Mus musculus [21] = experiment: Anticonvulsant activity expressed as toxic dose in rotarod test (0.5 hr) in mice;4 out of 4 mice died at 600 mg/kg; wild running and tonic extension convulsion at 300 mg/kg;NA means inactive.; type: ADME, organism-based; settings: in vivo; procedure, shortened: as §4
Mus musculus [22] = species: Mus musculus; experiment: Anticonvulsant activity in mice using MES seizure test.; type: functional; procedure, shortened: as §2

Structure (SMILES): COC(=O)c1c(C)c(C)cc2c(=O)n(-c3cccc(F)c3)c(C)nc12
- ED50 (Mus musculus [1]): 430 mg/kg
- ED50 (Mus musculus [2]): inactive
- TD50 at 0.5 h [3]: 540 mg/kg

Structure (SMILES): Cc1ccccc1-n1c(C)nc2ccccc2c1=O [METHAQUALONE]
- ED50 (Mus musculus [4]): 52 mg/kg
- TD50 at 0.5 h [5]: 55 mg/kg

Structure (SMILES): COC(=O)c1c(C)c(C)cc2c(=O)n(-c3ccccc3F)c(C)nc12
- ED50 (Mus musculus [6]): inactive
- ED50 (Mus musculus [2]): inactive
- TD50 at 0.5 h [3]: 280 mg/kg

Structure (SMILES): Cc1ccccc1-n1c(C)nc2ncccc2c1=O
- ED50 (Mus musculus [7]): 40 mg/kg
- ED50 (Mus musculus [8]): inactive
- TD50 at 0.5 h [9]: 137 mg/kg

Structure (SMILES): Cc1nc2cccnc2c(=O)n1-c1cccc(C(F)(F)F)c1
- ED50 (Mus musculus [6]): inactive
- ED50 (Mus musculus [2]): inactive
- TD50 at 0.5 h [3]: 50 mg/kg

Structure (SMILES): Cc1nc2cccnc2c(=O)n1-c1ccc(C(F)(F)F)cc1
- ED50 (Mus musculus [10]): 90 mg/kg
- ED50 (Mus musculus [8]): inactive
- TD50 at 0.5 h [3]: 170 mg/kg

Structure (SMILES): Cc1nc2cccnc2c(=O)n1-c1ccc(Cl)cc1Cl
- ED50 (Mus musculus [11]): inactive
- ED50 (Mus musculus [12]): inactive

Structure (SMILES): Cc1ccccc1-n1c(C)nc2cccnc2c1=O
- ED50 (Mus musculus [13]): 16.5 mg/kg
- ED50 (Mus musculus [14]): 52 mg/kg
- TD50 at 0.5 h [15]: 40 mg/kg

Structure (SMILES): COC(=O)c1c(C)c(C)cc2c(=O)n(-c3ccccn3)c(C)nc12
- ED50 (Mus musculus [16]): 52 mg/kg
- ED50 (Mus musculus [6]): inactive
- TD50 (Mus musculus [17]): Not Active

Structure (SMILES): Cc1cc2c(=O)n(-c3ccc(F)cc3)c(C)nc2c(C(=O)O)c1C
- ED50 (Mus musculus [1]): 440 mg/kg
- ED50 (Mus musculus [2]): inactive
- TD50 (Mus musculus [17]): Not Active

Structure (SMILES): COC(=O)c1c(C)c(C)cc2c(=O)n(-c3ccccc3C)c(C)nc12
- ED50 (Mus musculus [1]): 600 mg/kg
- ED50 (Mus musculus [2]): inactive
- TD50 (Mus musculus [17]): Not Active

Structure (SMILES): Cc1nc2cccnc2c(=O)n1-c1ccccc1C(F)(F)F
- ED50 (Mus musculus [18]): 100 mg/kg
- ED50 (Mus musculus [19]): inactive
- TD50 at 0.5 h [20]: 100 mg/kg

Structure (SMILES): Cc1cc2c(=O)n(-c3ccccn3)c(C)nc2c(C(=O)O)c1C
- ED50 (Mus musculus [6]): inactive
- ED50 (Mus musculus [2]): inactive
- TD50 (Mus musculus [21]): Not Active

Structure (SMILES): COC(=O)c1c(C)c(C)cc2c(=O)n(-c3ccc(F)cc3)c(C)nc12
- ED50 (Mus musculus [1]): 440 mg/kg
- ED50 (Mus musculus [22]): 600 mg/kg
- TD50 (Mus musculus [17]): Not Active
